# Results taken from ChEMBL document CHEMBL4428089 (Bioorg Med Chem, 2016).
# Activity calls are given as the source filed them. The calls are words filed in the database; no cut-off is given here.
# Experiments:
# [1] = biological target: D(2) dopamine receptor (Rattus norvegicus, UniProt P61169); experiment: Displacement of [3H]spiperone from rat D2L dopamine receptor expressed in HEK293 cell membranes after 1 hr
# [2] = biological target: D(3) dopamine receptor (Rattus norvegicus, UniProt P19020); experiment: Displacement of [3H]spiperone from rat D3 dopamine receptor expressed in HEK293 cell membranes after 1 hr
# [3] = species: Rattus norvegicus; experiment: Selectivity ratio of Ki for rat D2L dopamine receptor expressed in HEK293 cells to Ki for rat D3 dopamine receptor expressed in HEK293 cells; assay type: cell-based
# [4] = biological target: Alpha-synuclein (Homo sapiens) (UniProt P37840); experiment: Induction of recombinant alphaSN (unknown origin) fibrillation at 120 uM after 6 days by ThT fluorescence assay
# How it was run: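 Cell-free alpha-synuclein aggregation: SN shaken alone or co-incubated with each drug for 6 days. Fibrillization read by thioflavin T fluorescence and normalized to SN shaken alone for six days. Drugs were also run without SN to check for ThT interference. Means ± SEM of three independent experiments; one-way ANOVA with Tukey's post hoc test.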
# [5] = biological target: T1, D(2) dopamine receptor (Homo sapiens, UniProt P14416); experiment: Agonist activity at human D2 dopamine receptor expressed in CHO cells by [35S]GTPgammaS binding assay; assay type: functional, cell-based
# How it was run: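 [35S]GTPγS binding stimulated in CHO cells expressing human D2 or D3 receptors. The D2/D3 ratio is the ratio of the EC50 values. Values are means ± SEM of three to five experiments, each run in triplicate.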
# [6] = biological target: T1, D(2) dopamine receptor; experiment: Agonist activity at human D2 dopamine receptor expressed in CHO cells by [35S]GTPgammaS binding assay relative to dopamine; assay type: functional, cell-based
# How it was run: (§1)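 [35S]GTPγS binding stimulated in CHO cells expressing human D2 or D3 receptors. […] The D2/D3 ratio is the ratio of the EC50 values. Values are means ± SEM of three to five experiments, each run in triplicate.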
# [7] = biological target: T2, D(3) dopamine receptor (Homo sapiens, UniProt P35462); experiment: Agonist activity at human D3 dopamine receptor expressed in CHO cells by [35S]GTPgammaS binding assay; assay type: functional, cell-based
# [8] = biological target: T2, D(3) dopamine receptor; experiment: Agonist activity at human D3 dopamine receptor expressed in CHO cells by [35S]GTPgammaS binding assay relative to dopamine; assay type: functional, cell-based; how it was run: as §1
# [9] = species: Homo sapiens; experiment: Selectivity ratio of EC50 for human D2 dopamine receptor expressed in CHO cells to EC50 for human D3 dopamine receptor expressed in CHO cells; assay type: cell-based; how it was run: as §1
# [10] = system: Rattus norvegicus; experiment: Reversal of reserpine-induced hypolocomotion in Sprague-Dawley rat assessed as locomotor stimulation at 10 umol/kg, ip administered 18 hrs post reserpine challenge measured over 6 hrs; assay type: functional, organism-based
# How it was run: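 Rats received reserpine 5 mg/kg s.c. The drug was given at 10 µmol/kg i.p. 18 h after reserpine. Horizontal activity (beam interruptions) was recorded in 30-min intervals and compared with reserpine-only controls. n=3 rats per value, mean ± SEM, one-way ANOVA.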
# [11] = system: PC-12; experiment: Neuroprotective activity against 6-OHDA induce toxicity in rat PC12 cells assessed as cell viability preincubated for 24 hrs followed by 6-OHDA addition for 24 hrs by MTT assay; assay type: functional, cell-based
# How it was run: (§2)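 PC12 cells were pretreated for 24 h across a concentration range (0.1-30 µM or 1-50 µM, depending on compound). A single dose of 75 µM 6-OHDA was then added for a further 24 h. Cell viability was measured by MTT assay.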
# [12] = system: PC-12; experiment: Neuroprotective activity against 6-OHDA induce toxicity in rat PC12 cells assessed as cell viability at 30 uM preincubated for 24 hrs followed by 6-OHDA addition for 24 hrs by MTT assay; assay type: functional; conditions: read-out: Activity; how it was run: as §2
# [13] = biological target: Alpha-synuclein (Homo sapiens) (UniProt P37840); experiment: Inhibition of recombinant alphaSN (unknown origin) fibrillation at 120 uM after 6 days by ThT fluorescence assay
# How it was run: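 α-Synuclein was shaken for 6 days with or without the drug. Fibrillization was read by ThT fluorescence, normalized to α-synuclein shaken alone at day 6. Drugs were also tested alone in the ThT read-out. Values are means ± SEM of three independent experiments, compared by one-way ANOVA with Tukey post hoc test.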
# T1 sequence (P14416 whole entry): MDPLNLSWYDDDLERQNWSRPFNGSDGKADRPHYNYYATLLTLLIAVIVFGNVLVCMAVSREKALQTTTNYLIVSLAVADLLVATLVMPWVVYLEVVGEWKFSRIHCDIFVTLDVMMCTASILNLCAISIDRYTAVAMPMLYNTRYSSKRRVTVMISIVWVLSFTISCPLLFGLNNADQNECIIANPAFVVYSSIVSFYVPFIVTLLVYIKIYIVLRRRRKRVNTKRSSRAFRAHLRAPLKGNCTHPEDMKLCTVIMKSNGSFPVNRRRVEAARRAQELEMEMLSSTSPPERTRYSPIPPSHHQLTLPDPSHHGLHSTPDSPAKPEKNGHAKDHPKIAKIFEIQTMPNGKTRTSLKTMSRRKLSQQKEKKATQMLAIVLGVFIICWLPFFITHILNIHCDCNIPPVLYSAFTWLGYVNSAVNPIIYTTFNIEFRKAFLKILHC
# T2 sequence (P35462 whole entry): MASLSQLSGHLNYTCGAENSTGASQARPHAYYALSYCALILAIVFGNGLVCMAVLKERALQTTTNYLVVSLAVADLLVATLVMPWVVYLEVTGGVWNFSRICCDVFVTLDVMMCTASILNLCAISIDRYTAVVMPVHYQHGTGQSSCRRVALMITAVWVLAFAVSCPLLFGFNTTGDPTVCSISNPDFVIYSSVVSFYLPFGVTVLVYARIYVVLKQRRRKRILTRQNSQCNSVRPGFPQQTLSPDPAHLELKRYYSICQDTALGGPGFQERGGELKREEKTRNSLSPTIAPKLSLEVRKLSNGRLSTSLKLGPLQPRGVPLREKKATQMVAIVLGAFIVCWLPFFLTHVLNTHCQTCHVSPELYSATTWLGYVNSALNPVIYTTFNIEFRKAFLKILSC
# D(3) dopamine receptor (Rattus norvegicus, UniProt P19020), sequence (P19020 whole entry): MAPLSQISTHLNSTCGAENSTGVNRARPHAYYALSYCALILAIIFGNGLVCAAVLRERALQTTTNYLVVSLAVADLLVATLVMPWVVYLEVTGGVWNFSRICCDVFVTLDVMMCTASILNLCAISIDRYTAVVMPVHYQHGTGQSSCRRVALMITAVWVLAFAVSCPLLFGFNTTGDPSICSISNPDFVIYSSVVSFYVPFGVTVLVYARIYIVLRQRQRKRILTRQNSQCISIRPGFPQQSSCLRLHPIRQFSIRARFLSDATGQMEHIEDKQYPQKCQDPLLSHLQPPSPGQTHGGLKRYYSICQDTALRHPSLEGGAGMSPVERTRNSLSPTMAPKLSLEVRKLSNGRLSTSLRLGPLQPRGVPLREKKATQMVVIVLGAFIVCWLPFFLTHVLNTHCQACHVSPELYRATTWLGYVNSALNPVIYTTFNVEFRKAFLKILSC
# D(2) dopamine receptor (Rattus norvegicus, UniProt P61169), sequence (P61169 whole entry): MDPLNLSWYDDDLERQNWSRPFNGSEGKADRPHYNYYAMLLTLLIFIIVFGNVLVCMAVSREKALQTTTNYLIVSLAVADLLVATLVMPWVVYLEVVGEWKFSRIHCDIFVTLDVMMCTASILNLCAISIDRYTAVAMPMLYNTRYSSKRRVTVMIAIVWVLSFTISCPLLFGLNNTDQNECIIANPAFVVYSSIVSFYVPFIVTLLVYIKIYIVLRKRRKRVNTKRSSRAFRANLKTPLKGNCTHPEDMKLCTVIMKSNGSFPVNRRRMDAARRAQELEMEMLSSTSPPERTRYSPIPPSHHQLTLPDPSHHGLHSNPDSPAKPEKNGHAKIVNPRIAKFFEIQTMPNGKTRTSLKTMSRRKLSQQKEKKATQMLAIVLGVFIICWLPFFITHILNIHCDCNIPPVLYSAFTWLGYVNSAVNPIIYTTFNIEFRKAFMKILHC
SMILES,Ki [2] [nM],EC50 [5] [nM],Emax [6] [%],EC50 [7] [nM],Emax [8] [%],Ratio Ki [3],further results
CCCN(CCC)C1CCc2c(O)cccc2C1 (configuration not stated),–,–,–,–,–,–,Activity [4]: Active
CCCN(CCC/C=C\c1ccc(O)c(OC)c1)C1CCc2nc(N)sc2C1 (racemic),–,–,–,–,–,10,–
CCCN(CCCc1ccc(O)c(OC)c1)C1CCc2nc(N)sc2C1 (racemic),–,–,–,–,–,153,–
CCCN(CCC)CCc1cccc2c1CC(=O)N2,–,–,–,–,–,–,Activity [10]: Active
CCCN(CCC/C=C/c1ccc(O)c(OC)c1)[C@H]1CCc2nc(N)sc2C1,22.3,37.7,84.3,20.4,87.5,6,Ki [1]: 123 nM; Activity [11]: Dose-dependent effect; viability at 30 µM [12]: 18 to 25%; Ratio EC50 [9]: 1.85
CCCN(CCCCCc1ccc(O)c(O)c1)C1CCc2nc(N)sc2C1 (racemic),–,–,–,–,–,45,–
CCCN[C@H]1CCc2nc(N)sc2C1,–,–,–,–,–,–,Activity [4]: Active
CCCN(CCC/C=C/c1ccc(O)c(OC)c1)C1CCc2nc(N)sc2C1 (racemic),4.24,–,–,–,–,35,Ki [1]: 150 nM
CCCN(C/C=C/c1ccc(O)c(OC)c1)C1CCc2nc(N)sc2C1 (configuration not stated),–,–,–,–,–,119,–

# Second part, led by results:
Ki [2] [nM],EC50 [5] [nM],Emax [6] [%],EC50 [7] [nM],Emax [8] [%],SMILES,Ratio Ki [3],further results
0.675,–,–,–,–,CCCN(CCCCCCc1ccc(O)c(OC)c1)C1CCc2nc(N)sc2C1 (racemic),87,Ki [1]: 58.5 nM
–,2.09,96.2,0.78,94.4,CCCN(CCCCCc1ccc(O)c(OC)c1)[C@H]1CCc2nc(N)sc2C1,43,Ratio EC50 [9]: 2.68
–,22.9,97.4,2.62,83.4,CCCN(CCCCCc1ccc(O)c(O)c1)[C@H]1CCc2nc(N)sc2C1,46,Activity [10]: Active; Activity [11]: Dose-dependent effect; viability at 30 µM [12]: 18 to 25%; inhibition [13]: Active; Ratio EC50 [9]: 8.74
0.493,0.27,88.8,0.33,90.9,CCCN(CCCCCc1ccc(O)c(O)c1)[C@H]1CCc2c(O)cccc2C1,9,Ki [1]: 4.67 nM; Activity [11]: Dose-dependent effect; viability at 30 µM [12]: 18 to 25%; inhibition [13]: Active; Ratio EC50 [9]: 0.82
3.62,–,–,–,–,CCCN(CCCCCc1ccc(O)c(OC)c1)C1CCc2nc(N)sc2C1 (racemic),48,–
0.78,9.3,88,1.22,90.9,CCCN(CCCCCc1cc(O)ccc1O)[C@H]1CCc2nc(N)sc2C1,–,–
